How the values were obtained:
mUCP3 [1] = target: T1, mUCP3 (Mus musculus, UniProt P56501); assay: AFM recognition imaging and force spectroscopy, PN-UCP bond lifetime; assay type: binding; conditions: for change of UCP3-PN lifetime with AA concentration: 15 mol% vs 10 mol% AA; for lifetime of mUCP3-PN interaction: PN bound to AFM tip, supported EPL membranes, pH 7.35, 21°C
T1 sequence (P56501 1-308): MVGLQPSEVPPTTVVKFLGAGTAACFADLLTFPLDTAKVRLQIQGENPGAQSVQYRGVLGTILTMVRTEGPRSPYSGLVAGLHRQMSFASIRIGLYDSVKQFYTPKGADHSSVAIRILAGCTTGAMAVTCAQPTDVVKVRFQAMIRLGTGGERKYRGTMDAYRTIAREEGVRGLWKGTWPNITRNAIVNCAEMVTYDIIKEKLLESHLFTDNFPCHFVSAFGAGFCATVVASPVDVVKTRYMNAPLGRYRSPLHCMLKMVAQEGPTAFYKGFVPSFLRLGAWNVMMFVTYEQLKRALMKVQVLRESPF
Summary of the method: (§1)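 Mouse protein from E. coli inclusion bodies, solubilised in 2% SLS and reconstituted into EPL liposomes. Proteoliposomes incubated 10 min on fresh mica to form supported bilayers. For AA competition, mixed with AA liposomes to 1 mg/ml final lipid. AFM tips carried EDA-ATP, -ADP or -AMP via PEG-acetal linker. Recognition imaging plus force spectroscopy run in 50 mM Na₂SO₄/10 mM MES/10 mM Tris/0.6 mM EGTA, pH 7.35, 21°C. Lifetimes from maximum-likelihood Bell-Evans fits; mean ± SD, ≥3 experiments.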

mUCP3 [2] = target: T1, mUCP3; assay type: biochemical; conditions: for dependence of mUCP3 inhibition on AA concentration: 10 vs 15 mol% AA, 1 mM ATP, 2 mM ADP, 5 mM AMP
Summary of the method: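 Recombinant mouse protein reconstituted into DOPC/DOPE/CL (45:45:10) liposomes. Bilayers formed at 1.5 mg/ml lipid, 6 μg protein/mg lipid, AA 10 or 15 mol%. Run in 50 mM Na₂SO₄/10 mM MES/10 mM Tris/0.6 mM EGTA, pH 7.35, 32°C. I/V recorded −50 to +50 mV, including with 2 mM ATP. G from linear fit at 0 mV gives relative conductance. IC50 and maximum inhibition come from a four-parameter logistic fit. AA-dependence tested at 1 mM ATP, 2 mM ADP, 5 mM AMP. Mean ± SD, ≥3 experiments.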

mUCP1 R84Q = target: T2, mUCP1 R84Q (Mus musculus, UniProt P12242, R84Q); assay: Relative conductance of UCP1 mutant in planar bilayer membranes; assay type: biochemical; conditions: PN 5 mM; 15 mol% AA
T2 sequence (P12242 1-307 R84Q): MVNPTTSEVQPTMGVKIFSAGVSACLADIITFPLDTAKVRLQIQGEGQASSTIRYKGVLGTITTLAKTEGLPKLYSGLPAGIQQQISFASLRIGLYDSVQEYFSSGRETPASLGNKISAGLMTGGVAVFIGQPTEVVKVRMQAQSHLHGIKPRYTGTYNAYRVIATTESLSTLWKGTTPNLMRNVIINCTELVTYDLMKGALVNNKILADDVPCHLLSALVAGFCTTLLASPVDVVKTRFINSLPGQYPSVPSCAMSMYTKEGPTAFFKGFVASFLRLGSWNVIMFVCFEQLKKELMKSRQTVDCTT
Summary of the method: (§2)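 Arginine point mutants made by site-directed mutagenesis, expressed in E. coli Rosetta and reconstituted like wild type. Planar DOPC/DOPE/CL (45:45:10) bilayers carried 15 mol% AA; buffer pH 7.35, 32°C. Relative conductance compared with wild type after nucleotide addition: UCP1 mutants 5 mM ATP, ADP or AMP; UCP3 mutant 2 mM ATP, 4 mM ADP or 8 mM AMP. Mean ± SD, ≥3 experiments.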

mUCP1 [3] = target: T3, mUCP1 (Mus musculus, UniProt P12242); assay type: biochemical; conditions: for maximum inhibition of mUCP1 / extent of inhibition at high PN concentration: 15 mol% AA; for extent of inhibition at high PN concentration: DOPC/DOPE/CL membranes, pH 7.35, 32°C
T3 sequence (P12242 1-307): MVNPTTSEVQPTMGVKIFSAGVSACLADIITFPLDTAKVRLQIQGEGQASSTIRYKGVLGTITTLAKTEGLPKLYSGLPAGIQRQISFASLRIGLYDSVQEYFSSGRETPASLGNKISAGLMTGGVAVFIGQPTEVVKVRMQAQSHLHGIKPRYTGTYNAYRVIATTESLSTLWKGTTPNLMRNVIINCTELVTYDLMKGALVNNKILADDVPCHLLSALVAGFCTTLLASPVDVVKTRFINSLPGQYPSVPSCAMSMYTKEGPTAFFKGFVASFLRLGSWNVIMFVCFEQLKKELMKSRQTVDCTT
Summary of the method: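 Inclusion-body mouse protein reconstituted into DOPC/DOPE/CL (45:45:10) proteoliposomes. Planar bilayers made at 1.5 mg/ml lipid, AA 10 or 15 mol% in the lipid solution, sulfate/MES/Tris/EGTA buffer pH 7.35, 32°C. I/V swept −50 to +50 mV; G at zero voltage from linear fit, normalised to AA-only and UCP+AA membranes. Titrations of nucleotides or phosphate fitted by four-parameter logistic for IC50 and maximum inhibition. AA comparison used 1 mM ATP, 2 mM ADP, 2 mM AMP. Mean ± SD, ≥3 experiments.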

mUCP1 [4] = target: T3, mUCP1; assay: AFM recognition imaging and force spectroscopy, PN-UCP bond lifetime; assay type: binding; conditions: for change of UCP1-PN lifetime with AA concentration: 15 mol% vs 10 mol% AA; for lifetime of mUCP1-PN interaction: PN bound to AFM tip, supported EPL membranes, pH 7.35, 21°C
Summary of the method: as §1

mUCP3R84Q = target: T4, mUCP3R84Q (Mus musculus, UniProt P56501, R84Q); assay: Relative conductance of UCP3 mutant in planar bilayer membranes; assay type: biochemical; conditions: 2 mM ATP, 4 mM ADP or 8 mM AMP; 15 mol% AA
T4 sequence (P56501 1-308 R84Q): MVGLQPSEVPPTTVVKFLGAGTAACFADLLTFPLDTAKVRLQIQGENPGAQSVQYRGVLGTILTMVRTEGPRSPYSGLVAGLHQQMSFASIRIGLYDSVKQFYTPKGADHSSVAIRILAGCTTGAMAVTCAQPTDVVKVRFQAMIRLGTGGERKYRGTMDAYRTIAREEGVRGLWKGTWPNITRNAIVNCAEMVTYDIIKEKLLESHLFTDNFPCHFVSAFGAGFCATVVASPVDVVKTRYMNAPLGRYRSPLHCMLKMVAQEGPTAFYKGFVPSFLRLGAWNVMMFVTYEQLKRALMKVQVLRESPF
Summary of the method: as §2

mUCP1R277L = target: T5, mUCP1R277L (Mus musculus, UniProt P12242, R277L); assay: Relative conductance of UCP1 mutant in planar bilayer membranes; assay type: biochemical; conditions: PN 5 mM; 15 mol% AA
T5 sequence (P12242 1-307 R277L): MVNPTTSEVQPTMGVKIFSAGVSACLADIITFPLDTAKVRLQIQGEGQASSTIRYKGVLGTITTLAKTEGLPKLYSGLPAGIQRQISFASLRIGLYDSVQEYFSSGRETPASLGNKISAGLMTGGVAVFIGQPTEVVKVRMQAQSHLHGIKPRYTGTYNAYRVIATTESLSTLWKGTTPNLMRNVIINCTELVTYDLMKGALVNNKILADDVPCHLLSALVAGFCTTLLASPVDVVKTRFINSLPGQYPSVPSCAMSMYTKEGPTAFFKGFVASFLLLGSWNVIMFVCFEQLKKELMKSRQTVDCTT
Summary of the method: as §2

mUCP1R183T = target: T6, mUCP1R183T (Mus musculus, UniProt P12242, R183T); assay: as above; assay type: biochemical; conditions: PN 5 mM; 15 mol% AA
T6 sequence (P12242 1-307 R183T): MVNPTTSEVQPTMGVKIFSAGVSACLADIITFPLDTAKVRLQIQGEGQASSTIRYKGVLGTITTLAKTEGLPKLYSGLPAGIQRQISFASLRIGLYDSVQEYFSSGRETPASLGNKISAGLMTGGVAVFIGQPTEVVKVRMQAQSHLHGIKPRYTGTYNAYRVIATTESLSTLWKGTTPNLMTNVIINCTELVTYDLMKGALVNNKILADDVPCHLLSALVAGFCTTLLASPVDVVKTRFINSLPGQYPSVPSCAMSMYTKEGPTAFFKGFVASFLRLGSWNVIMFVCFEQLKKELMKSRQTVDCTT
Summary of the method: as §2

mUCP3 [5] = target: T1, mUCP3; assay type: biochemical; conditions: membrane reconstituted with AA and mUCP3, pH gradient; seven independent experiments
[6] = DOPC/DOPE/CL membranes, 15 mol% AA, pH 7.35, 32°C
[7] = lower FFA concentrations vs 15 mol% AA

Row | Molecule | change of UCP3-PN lifetime with AA concentration (mUCP3 [1]) | lifetime of mUCP3-PN interaction (mUCP3 [1]) | extent of inhibition at high inhibitor concentration (mUCP3 [2]; [6]) | inhibition of mutant compared to mUCP1 wt (mUCP1 R84Q) | maximum inhibition of mUCP1 (mUCP1 [3]) | extent of inhibition at high PN concentration (mUCP1 [3]) | change of UCP1-PN lifetime with AA concentration (mUCP1 [4]) | lifetime of mUCP1-PN interaction (mUCP1 [4]) | inhibition of mutant compared to wild type mUCP3 (mUCP3R84Q) | inhibition of mutant compared to mUCP1 wt (mUCP1R277L) | current I and total membrane conductance G after addition of inhibitor (mUCP3 [2]; 2 mM ATP, 15 mol% AA) | dependence of mUCP3 inhibition on AA concentration (mUCP3 [2]) | PN concentration at which maximum inhibition is achieved (mUCP3 [2]; [6]) | inhibition of mutant compared to mUCP1 wt (mUCP1R183T) | change in maximum inhibition of mUCP1 at lower FFA concentration (mUCP1 [3]; [7]) | effect of FFA concentration on IC50 of mUCP1 inhibition (mUCP1 [3]; [7]) | membrane total conductance after addition of α-cyclodextrin (mUCP3 [2]; extraction of FA from the membrane) | proton transport rate κ (mUCP3 [5])
1 | Nc1ncnc2c1ncn2[C@@H]1O[C@H](COP(=O)(O)OP(=O)(O)OP(=O)(O)O)[C@@H](O)[C@H]1O [ATP] | significantly increased | 1.33 s |  | similarly reduced |  |  | significantly increased | 1.12 s | decreased the strength | similarly reduced | decreased | higher at lower AA concentration | approx. 4 mM | similarly reduced |  |  |  | 
2 | OC[C@H]1O[C@@H]2O[C@H]3[C@H](O)[C@@H](O)[C@@H](O[C@H]4[C@H](O)[C@@H](O)[C@@H](O[C@H]5[C@H](O)[C@@H](O)[C@@H](O[C@H]6[C@H](O)[C@@H](O)[C@@H](O[C@H]7[C@H](O)[C@@H](O)[C@@H](O[C@H]1[C@H](O)[C@H]2O)O[C@@H]7CO)O[C@@H]6CO)O[C@@H]5CO)O[C@@H]4CO)O[C@@H]3CO [α-cyclodextrin, alpha-cyclodextrin] |  |  |  |  |  |  |  |  |  |  |  |  |  |  |  |  | decrease of membrane total conductance | 

Results, then the molecule that gave them:

Row | change of UCP3-PN lifetime with AA concentration (mUCP3 [1]) | lifetime of mUCP3-PN interaction (mUCP3 [1]) | extent of inhibition at high inhibitor concentration (mUCP3 [2]; [6]) | inhibition of mutant compared to mUCP1 wt (mUCP1 R84Q) | maximum inhibition of mUCP1 (mUCP1 [3]) | extent of inhibition at high PN concentration (mUCP1 [3]) | change of UCP1-PN lifetime with AA concentration (mUCP1 [4]) | lifetime of mUCP1-PN interaction (mUCP1 [4]) | inhibition of mutant compared to wild type mUCP3 (mUCP3R84Q) | inhibition of mutant compared to mUCP1 wt (mUCP1R277L) | current I and total membrane conductance G after addition of inhibitor (mUCP3 [2]; 2 mM ATP, 15 mol% AA) | dependence of mUCP3 inhibition on AA concentration (mUCP3 [2]) | PN concentration at which maximum inhibition is achieved (mUCP3 [2]; [6]) | inhibition of mutant compared to mUCP1 wt (mUCP1R183T) | change in maximum inhibition of mUCP1 at lower FFA concentration (mUCP1 [3]; [7]) | effect of FFA concentration on IC50 of mUCP1 inhibition (mUCP1 [3]; [7]) | membrane total conductance after addition of α-cyclodextrin (mUCP3 [2]; extraction of FA from the membrane) | proton transport rate κ (mUCP3 [5]) | Molecule
3 | unaffected | 0.13 s | fully inhibit | did not affect | lower than 100% | partially inhibit | unaffected | 0.16 s | did not affect | no longer able to inhibit |  |  |  |  |  |  |  |  | Nc1ncnc2c1ncn2[C@@H]1O[C@H](COP(=O)(O)O)[C@@H](O)[C@H]1O [AMP]
4 | not significant | 0.56 s |  | did not affect | lower than 100% | partially inhibit | significantly increased | 0.75 s | decreased the strength |  |  | less |  | impaired inhibition | No change | affected |  |  | Nc1ncnc2c1ncn2[C@@H]1O[C@H](COP(=O)(O)OP(=O)(O)O)[C@@H](O)[C@H]1O [ADP]
5 |  |  |  |  |  |  |  |  |  |  |  |  |  |  |  |  |  | 2.56 ± 0.79 s⁻¹ | mUCP3: recombinant mouse uncoupling protein 3 reconstituted in planar lipid membranes (protein, UniProt P56501 1-308, looked up) Putative mitochondrial …: MVGLQPSEVPPTTVVKFLGAGTAACFADLLTFPLDTAKVRLQIQGENPGAQSVQYRGVLGTILTMVRTEGPRSPYSGLVAGLHRQMSFASIRIGLYDSVKQFYTPKGADHSSVAIRILAGCTTGAMAVTCAQPTDVVKVRFQAMIRLGTGGERKYRGTMDAYRTIAREEGVRGLWKGTWPNITRNAIVNCAEMVTYDIIKEKLLESHLFTDNFPCHFVSAFGAGFCATVVASPVDVVKTRYMNAPLGRYRSPLHCMLKMVAQEGPTAFYKGFVPSFLRLGAWNVMMFVTYEQLKRALMKVQVLRESPF

From publication PMC6118327 (Biochimica et biophysica acta. Biomembranes, 2017)
